The source of these data is ChEMBL document CHEMBL1139595, “Inhibition of IKK-2 by 2-[(aminocarbonyl)amino]-5-acetylenyl-3-thiophenecarboxamides” (Bioorg Med Chem Lett, 2005).

Experiment [1] has as its target T1, Inhibitor of nuclear factor kappa-B kinase subunit beta (Homo sapiens, UniProt O14920).
T1 sequence (O14920 whole entry): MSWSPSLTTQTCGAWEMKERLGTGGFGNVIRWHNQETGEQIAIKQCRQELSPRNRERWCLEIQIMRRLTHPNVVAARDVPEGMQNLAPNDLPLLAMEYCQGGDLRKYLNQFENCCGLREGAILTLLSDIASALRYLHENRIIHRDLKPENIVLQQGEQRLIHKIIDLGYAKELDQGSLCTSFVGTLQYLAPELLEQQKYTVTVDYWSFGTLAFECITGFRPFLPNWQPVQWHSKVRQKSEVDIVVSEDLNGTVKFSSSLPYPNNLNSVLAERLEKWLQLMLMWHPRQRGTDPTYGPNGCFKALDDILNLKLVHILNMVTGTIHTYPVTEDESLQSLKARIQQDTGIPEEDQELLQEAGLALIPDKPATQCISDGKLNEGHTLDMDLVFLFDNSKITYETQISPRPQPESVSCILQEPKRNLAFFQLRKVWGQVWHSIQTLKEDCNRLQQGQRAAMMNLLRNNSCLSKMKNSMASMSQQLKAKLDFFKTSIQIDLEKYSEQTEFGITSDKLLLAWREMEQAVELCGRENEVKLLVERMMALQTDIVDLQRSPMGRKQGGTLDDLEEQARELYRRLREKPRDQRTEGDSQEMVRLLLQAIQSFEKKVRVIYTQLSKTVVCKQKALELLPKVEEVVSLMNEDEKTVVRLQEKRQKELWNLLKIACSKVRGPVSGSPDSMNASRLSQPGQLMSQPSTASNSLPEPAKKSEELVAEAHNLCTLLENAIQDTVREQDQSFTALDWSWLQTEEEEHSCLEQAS
The experiment is described as follows: Inhibitory concentration against human recombinant I-kappa-B-kinase 2 from 3 experiments.

The nature of experiment [2]: Lethal concentration towards rheumatoid arthritis-derived synovial fibroblasts using Alamar Blue reagent. The class given is functional. The following applies: Homo sapiens; read-out: LC50 (the source's name). The gist of the method: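 Primary RASF from knee synovectomy tissue, cultured in DMEM high glucose with 15% bovine serum; 1.5×10^4 cells/well in 1% serum, pre-treated 1 h with seven-point inhibitor doses in 0.2% Me2SO, then stimulated overnight with 1 ng/mL IL-1β. After removing the supernatant, Alamar Blue added, 2.5 h at 37 °C, 5% CO2; fluorescence read, LC50 derived.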

Experiment [3] concerns the target T2, Inhibitor of nuclear factor kappa-B kinase subunit beta (Homo sapiens) (UniProt O14920).
T2 sequence (whole entry): T1 sequence (O14920 whole entry)
The experiment is described as follows: Ratio of inhibitory concentration of rheumatoid arthritis-derived synovial fibroblasts to human recombinant I-kappa-B-kinase 2. In kind it is functional.

The nature of experiment [4]: Inhibitory concentration against interleukin-8 production in rheumatoid arthritis-derived synovial fibroblasts (RASFs) from 2 experiments. In kind it is functional. The following applies: Homo sapiens. An outline of the steps:
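Primary RASF from knee synovectomy tissue, grown in DMEM high glucose with 15% bovine serum and gentamicin. 1.5×10^4 cells/well attached overnight, moved to DMEM with 1% serum. Pre-treated 1 h with a seven-point dose series in 0.2% Me₂SO, then stimulated overnight with 1 ng/mL IL-1β. IL-8 in supernatant measured by ELISA; IC50 from curve.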

As for `NC(=O)Nc1sc(C#Cc2ccccc2Cl)cc1C(N)=O`, in experiment [1], the IC50 turned out to be 1010 nM.
The same measure, in the same setting: with `NC(=O)Nc1sc(C#Cc2cccc(NC(=O)C(F)(F)F)c2)cc1C(N)=O` the figure was 980 nM; with `NC(=O)Nc1sc(C#Cc2ccccc2F)cc1C(N)=O`, 620 nM.
Same read-out and setting: with `CC(C)C(O)c1cc(C#Cc2cc(C(N)=O)c(NC(N)=O)s2)cs1` (stereo not drawn) the figure was 563 nM.
Same read-out and setting: with `NC(=O)Nc1sc(C#Cc2cccc(N)c2)cc1C(N)=O` the figure was 709 nM; with `NC(=O)c1sc(-c2ccsc2)cc1N`, 11200 nM; with `COC(=O)NCCC(=O)Nc1cccc(C#Cc2cc(C(N)=O)c(NC(N)=O)s2)c1`, 4400 nM.
Take `NC(=O)Nc1sc(C#Cc2cccc(F)c2)cc1C(N)=O`: the IC50 in experiment [1] is 331 nM; in experiment [4] it was 1650 nM. In addition, in experiment [2], the CC50 was greater than 30000 nM. The Ratio in experiment [3] stood at 5.
As for `NC(=O)Nc1sc(C#Cc2cccc(NC(=O)c3cccnc3)c2)cc1C(N)=O`, the IC50 in experiment [1] was 557 nM.
On to `Cc1ccccc1C#Cc1cc(C(N)=O)c(NC(N)=O)s1`, for which, in experiment [1], the IC50 turned out to be 716 nM.
As for `CS(=O)(=O)Nc1cccc(C#Cc2cc(C(N)=O)c(NC(N)=O)s2)c1`, the concentration for half-maximal inhibition (IC50) in experiment [1] turned out to be 454 nM; in experiment [4], 12900 nM. Besides, the CC50 in experiment [2] is greater than 30000 nM. The Ratio in experiment [3] amounted to 28.
For `NC(=O)Nc1sc(C#Cc2cccc(NC(=O)c3ccccc3)c2)cc1C(N)=O`, in experiment [1], the IC50 amounted to 704 nM.
With `N#Cc1cc(C#Cc2cc(C(N)=O)c(NC(N)=O)s2)cs1`, the IC50 worked out at 333 nM in experiment [1] and 832 nM in experiment [4]. For the same molecule, the CC50 in experiment [2] was greater than 30000 nM. In addition, the Ratio in experiment [3] is 2.5.
As to `NC(=O)Nc1sc(C#CC2CC2)cc1C(N)=O`, the half-maximal inhibitory concentration (IC50) in experiment [1] amounted to 273 nM; in experiment [4] it was 3060 nM. The CC50 in experiment [2] was greater than 30000 nM. Moreover, the Ratio in experiment [3] was 11.
For `NC(=O)Nc1sc(C#Cc2ccsc2)cc1C(N)=O` the same measures were 420 nM, 1180 nM, greater than 30000 nM and 2.8.
For the molecule `CC(=O)Nc1cccc(C#Cc2cc(C(N)=O)c(NC(N)=O)s2)c1`, in experiment [1], the IC50 is 964 nM.
The same measure, in the same setting: with `CCC(O)c1cc(C#Cc2cc(C(N)=O)c(NC(N)=O)s2)cs1` (stereo not drawn) the figure was 465 nM.
Consider `NC(=O)Nc1sc(C#Cc2csc(CO)c2)cc1C(N)=O`, for which the results for the concentration for half-maximal inhibition (IC50) in experiment [1] and in experiment [4] were 195 nM and 1130 nM, respectively. Moreover, in experiment [2], the CC50 is greater than 30000 nM. Moreover, the Ratio in experiment [3] turned out to be 5.8.
With `NC(=O)Nc1sc(C#Cc2cccc(NC(=O)c3ccncc3)c2)cc1C(N)=O`, the IC50 in experiment [1] came out at 1850 nM.
Same read-out and setting: with `CN(C)CC(=O)Nc1cccc(C#Cc2cc(C(N)=O)c(NC(N)=O)s2)c1` the figure was 1880 nM.
For the molecule `NC(=O)Nc1sc(C#Cc2cccc(O)c2)cc1C(N)=O`, the half-maximal inhibitory concentration (IC50) in experiment [1] came out at 303 nM; in experiment [4], 576 nM. Also, in experiment [2], the CC50 was determined as 2720 nM. For the same molecule, the Ratio in experiment [3] worked out at 1.9.
As to `NC(=O)Nc1sc(C#Cc2cccc(NC(=O)c3ccccn3)c2)cc1C(N)=O`, in experiment [1], the half-inhibitory concentration (IC50) was greater than 20000 nM.
